This note sets out measurements from ChEMBL document CHEMBL1143990, “Design, synthesis and evaluation of antiinflammatory, analgesic and ulcerogenicity studies of novel S-substituted phenacyl-1,3,4-oxadiazole-2-thiol and Schiff bases of diclofenac acid as nonulcerogenic derivatives” (Bioorg Med Chem, 2008).

The subject of data set [1] is Rattus norvegicus. Put plainly: Antiinflammatory activity against carrageenan-induced paw edema in orally dosed Wistar rat after 1 hr relative to control. The format is functional. The gist of the method: (§1)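 Wistar rats of either sex, 100–120 g, fasted 24 h with water available. Compounds were suspended in 1% aqueous CMC and given orally 1 h before 0.1 mL of freshly prepared 1.0% w/v carrageenan was injected subplantar into the right hind paw. Paw volume was measured before and after carrageenan. Change in paw volume is mean ± SD versus vehicle control, by one-way ANOVA with Dunnett's test.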
On the technique in general: The carrageenan paw model is a standard test of acute inflammation.

The subject of data set [2] is Rattus norvegicus. Kind of data set: Antiinflammatory activity against carrageenan-induced paw edema in orally dosed Wistar rat after 2 hrs relative to control. The format is functional. An outline of the steps:
as §1

Data set [3] has as its system Rattus norvegicus. Kind of data set: Antiinflammatory activity against carrageenan-induced paw edema in orally dosed Wistar rat after 3 hrs relative to control. The data set is classed as functional. The gist of the method: as §1
The next data set relates to Mus musculus. Kind of data set: Analgesic activity against acetic acid-induced writhing in Swiss Albino mouse at 10 mg/kg, po after 25 mins relative to control. The data set is classed as functional. An outline of the steps:
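Mice given compounds orally at 10 mg/kg, suspended in 1% aqueous sodium carboxymethyl cellulose. Vehicle-only controls were run. Acetic acid was used to induce writhing. Writhes were counted over 25 min after treatment and reported as mean ± SEM. Percent inhibition was calculated versus the vehicle control.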
(An intraperitoneal irritant provokes the stretching counted in writhing tests.)

In data set [4] the test system is Rattus norvegicus. Kind of data set: Gastric-ulcerogenic effect in Wistar rat at 10 mg/kg, po. The format is ADME, organism-based. Conditions: in vivo. The arrangement: dose 10 mg/kg, route oral. The gist of the method: (§2)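 Wistar rats of either sex (100–120 g), kept at 25 °C and 50% relative humidity on a 12 h light/dark cycle, fasted 24 h with water ad libitum. Compounds were suspended in 1% aqueous CMC and given orally; controls received vehicle. Ulceration was induced in a stress model with added cold stress. Gastric mucosa was scored, with severity index = treated mean score minus control mean. Ratio of ulcerated animals recorded. Mean ± SEM; one-way ANOVA with Dunnett's test. Tissue examined after H&E staining.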

In data set [5] the test system is Rattus norvegicus. Put plainly: Gastric-ulcerogenic effect in Wistar rat at 30 mg/kg, po. The data set is classed as ADME, organism-based. The settings on record: in vivo. The arrangement: dose 30 mg/kg, route oral. The gist of the method:
as §2

Data set [6] concerns Rattus norvegicus. Put plainly: Gastric-ulcerogenic effect in Wistar rat at 50 mg/kg, po. The format is ADME, organism-based. The arrangement: dose 50 mg/kg, route oral. Conditions: in vivo. The gist of the method: as §2
In data set [7] the test system is Rattus norvegicus. Kind of data set: Induction of gastric ulcer in orally dosed Wistar rat assessed as stomach mucosal damage. The format is organism-based. The settings on record: in vivo, po. The gist of the method:
as §2

In general, Inhibition refers to the share of the control response that was lost under treatment. Low readings indicate a weak effect, high ones a strong effect. As for `Cc1ccc(/C=N/NC(=O)Cc2ccccc2Nc2c(Cl)cccc2Cl)cc1`, the Inhibition was 20.99% in the data set with Rattus norvegicus [1], 43.09% in the data set with Rattus norvegicus [2] and 68.62% with Rattus norvegicus [3].
Taken in the same sequence, the figures for `O=C(Cc1ccccc1Nc1c(Cl)cccc1Cl)N/N=C/c1ccccc1Cl` were 13.54%, 40.2% and 60.99%.
What is called inhibition in vivo is the relative decrease from the control value, in per cent. Low values mean little suppression, high ones strong suppression. Regarding `COc1ccc(/C=N/NC(=O)Cc2ccccc2Nc2c(Cl)cccc2Cl)cc1`, the Inhibition in the data set on Rattus norvegicus [1] turned out to be 27.21%; in the data set with Rattus norvegicus [2], 51.88%; in the data set with Rattus norvegicus [3] it was 73.36%. Also, the inhibition in vivo at 10 mg/kg in the data set with Mus musculus was found to be 53.9%. Besides, the Activity result with Rattus norvegicus [4], in the data set with Rattus norvegicus [5], with Rattus norvegicus [6] and in the data set on Rattus norvegicus [7] was “Non-toxic” throughout.
`COc1cc(/C=N/NC(=O)Cc2ccccc2Nc2c(Cl)cccc2Cl)cc(OC)c1OC`: the Inhibition with Rattus norvegicus [1] was determined as 29.11%; with Rattus norvegicus [2], 50.97%; with Rattus norvegicus [3], 71.93%.
Take `O=C(CSc1nnc(Cc2ccccc2Nc2c(Cl)cccc2Cl)o1)c1ccc(O)cc1`: the values for the Inhibition with Rattus norvegicus [1], in the data set with Rattus norvegicus [2] and with Rattus norvegicus [3] were 31.55%, 48.91% and 71.99%, respectively. In the data set on Mus musculus, the inhibition in vivo at 10 mg/kg was 68.2%.
For `COc1cccc(C(=O)CSc2nnc(Cc3ccccc3Nc3c(Cl)cccc3Cl)o2)c1`, the Inhibition is given as 23.8% in the data set on Rattus norvegicus [1], 52.09% in the data set with Rattus norvegicus [2] and 74.23% in the data set with Rattus norvegicus [3]. Moreover, at 10 mg/kg the inhibition in vivo in the data set with Mus musculus was 66.9%. The Activity result with Rattus norvegicus [4], in the data set on Rattus norvegicus [5], in the data set on Rattus norvegicus [6] and in the data set with Rattus norvegicus [7] was “Non-toxic” each time.
Take `O=C(Cc1ccccc1Nc1c(Cl)cccc1Cl)N/N=C/c1ccc(Br)cc1`: the Inhibition in the data set with Rattus norvegicus [1] is given as 30.53%; in the data set on Rattus norvegicus [2], 51.72%; in the data set on Rattus norvegicus [3], 80.07%. In addition, in the data set with Mus musculus, the inhibition in vivo at 10 mg/kg worked out at 68.7%. Moreover, the Activity result in the data set on Rattus norvegicus [4], with Rattus norvegicus [5], in the data set with Rattus norvegicus [6] and in the data set with Rattus norvegicus [7] was “Non-toxic” throughout.
With `O=C(CSc1nnc(Cc2ccccc2Nc2c(Cl)cccc2Cl)o1)c1ccc([N+](=O)[O-])cc1`, the results for the Inhibition in the data set with Rattus norvegicus [1], in the data set with Rattus norvegicus [2] and in the data set with Rattus norvegicus [3] were 20.99%, 45.64% and 67.19%, respectively.
Take `O=C(Cc1ccccc1Nc1c(Cl)cccc1Cl)N/N=C/c1ccccc1O`: the Inhibition with Rattus norvegicus [1] came to 31.38%; in the data set on Rattus norvegicus [2] it was 46.96%; with Rattus norvegicus [3], 72.88%. Testing at 10 mg/kg in the data set with Mus musculus gave an inhibition in vivo of 60.5%. The Activity result in the data set on Rattus norvegicus [4], in the data set with Rattus norvegicus [5], with Rattus norvegicus [6] and in the data set with Rattus norvegicus [7] was “Non-toxic” each time.
For `O=C(Cc1ccccc1Nc1c(Cl)cccc1Cl)N/N=C/C=C/c1ccccc1`, the results for the Inhibition in the data set on Rattus norvegicus [1], in the data set on Rattus norvegicus [2] and with Rattus norvegicus [3] were 32.28%, 48.81% and 72.76%, respectively. This molecule displayed an inhibition in vivo at 10 mg/kg in the data set with Mus musculus of 45.3%.
For the molecule `O=C(CSc1nnc(Cc2ccccc2Nc2c(Cl)cccc2Cl)o1)c1cccc(O)c1`, the results for the Inhibition in the data set on Rattus norvegicus [1], with Rattus norvegicus [2] and in the data set on Rattus norvegicus [3] were 17.94%, 44.53% and 69.89%, respectively.
Turning to `O=C(CSc1nnc(Cc2ccccc2Nc2c(Cl)cccc2Cl)o1)c1cccc([N+](=O)[O-])c1`, the results for the Inhibition in the data set with Rattus norvegicus [1], in the data set on Rattus norvegicus [2] and in the data set with Rattus norvegicus [3] were 28.34%, 49.47% and 60.39%, respectively.
Regarding `O=C(CSc1nnc(Cc2ccccc2Nc2c(Cl)cccc2Cl)o1)c1ccc(Br)cc1`, the Inhibition in the data set with Rattus norvegicus [1] came out at 26.02%; with Rattus norvegicus [2] it was 45.16%; in the data set on Rattus norvegicus [3], 71.05%. Also, the inhibition in vivo at 10 mg/kg in the data set on Mus musculus was 55%.
For the molecule `O=C(Cc1ccccc1Nc1c(Cl)cccc1Cl)N/N=C/c1ccc(F)cc1`, the Inhibition is 16.64% in the data set on Rattus norvegicus [1], 41.35% in the data set on Rattus norvegicus [2] and 60.34% in the data set with Rattus norvegicus [3].
For `COc1ccc(C(=O)CSc2nnc(Cc3ccccc3Nc3c(Cl)cccc3Cl)o2)cc1OC`, the Inhibition in the data set on Rattus norvegicus [1] is 23.43%; with Rattus norvegicus [2] it was 48.63%; with Rattus norvegicus [3], 72.63%. The same molecule showed an inhibition in vivo at 10 mg/kg with Mus musculus of 51.4%. The Activity result in the data set on Rattus norvegicus [4], with Rattus norvegicus [5], with Rattus norvegicus [6] and in the data set on Rattus norvegicus [7] was “Non-toxic” each time.
Take `CN(C)c1ccc(/C=N/NC(=O)Cc2ccccc2Nc2c(Cl)cccc2Cl)cc1`: the figures for the Inhibition in the data set on Rattus norvegicus [1], in the data set with Rattus norvegicus [2] and with Rattus norvegicus [3] were 28.2%, 48.75% and 69.39%, respectively.
For `O=C(Cc1ccccc1Nc1c(Cl)cccc1Cl)N/N=C/c1cccc([N+](=O)[O-])c1`, the figures for the Inhibition in the data set with Rattus norvegicus [1], in the data set on Rattus norvegicus [2] and with Rattus norvegicus [3] were 20.87%, 47.02% and 69.79%, respectively.
For the molecule `O=C(Cc1ccccc1Nc1c(Cl)cccc1Cl)N/N=C/c1ccc(O)cc1`, the Inhibition with Rattus norvegicus [1] was 16.28%; in the data set on Rattus norvegicus [2] it was 38.14%; with Rattus norvegicus [3], 70.94%.
On to `O=C(CSc1nnc(Cc2ccccc2Nc2c(Cl)cccc2Cl)o1)c1ccc(Cl)c(Cl)c1`, for which the Inhibition worked out at 30.46% in the data set on Rattus norvegicus [1], 52.26% in the data set on Rattus norvegicus [2] and 60.39% in the data set with Rattus norvegicus [3].
On to `O=C([O-])Cc1ccccc1Nc1c(Cl)cccc1Cl.[Na+]` [DICLOFENAC SODIUM], for which the figures for the Inhibition in the data set with Rattus norvegicus [1], with Rattus norvegicus [2] and in the data set on Rattus norvegicus [3] were 28.69%, 48.99% and 71.3%, respectively. In addition, the inhibition in vivo at 10 mg/kg in the data set with Mus musculus turned out to be 64.7%. Moreover, the UI with Rattus norvegicus [4] was 1.8; with Rattus norvegicus [5], 2.1.
